{"data": "Results from different studies", "G protein-coupled receptor 88": "G protein-coupled receptor 88 (Homo sapiens, UniProt Q9GZN0)", "Cnr2": "Cannabinoid receptor 2 (Cnr2, Mus musculus, UniProt P47936)", "PDGFRA": "Platelet-derived growth factor receptor alpha (PDGFRA, Homo sapiens, UniProt P16234)"}
{"SMILES": "CCCc1ccc(-c2ccc([C@@H](CO)C(=O)N[C@H](C)c3ccccc3)cc2)cc1", "target": "G protein-coupled receptor 88", "test": "cAMP, agonist, TR-FRET", "quantity": "Emax", "result": "96%"}
{"SMILES": "Nc1ncc(-c2nc(N3CCOCC3)nc(N3CCOCC3)n2)c(C(F)F)n1", "target": "5'-AMP-activated protein kinase catalytic subunit alpha-1 (PRKAA1, Homo sapiens, UniProt Q13131)", "test": "cell-free assay, competition with immobilised ligand", "conditions": "10 µM", "quantity": "remaining binding", "result": "91%"}
{"SMILES": "Cn1cc(-c2cccc(N3CCc4c(sc5c4CC(C)(C)C5)C3=O)c2CO)cc(Nc2ccncn2)c1=O", "target": "Platelet-derived growth factor receptor alpha (PDGFRA, Homo sapiens, UniProt P16234, T674I)", "test": "enzyme activity, inhibitor", "conditions": "1 µM", "quantity": "inhibition", "result": "-4%"}
{"SMILES": "C#Cc1n[nH]c2c(-c3cn([C@@H](C)c4ccccn4)c(=O)[nH]c3=O)cc(F)cc12", "target": "Ephrin type-B receptor 1 (EPHB1, Homo sapiens, UniProt P54762)", "test": "enzyme activity, inhibitor", "conditions": "0.1 µM", "quantity": "inhibition", "result": "1.8%"}
{"SMILES": "CCCCOc1ccc([C@@H](CO)C(=O)N[C@H](C)c2ccccc2)cc1", "target": "G protein-coupled receptor 88", "test": "cAMP, agonist, TR-FRET", "test system": "CHO", "quantity": "Emax", "result": "100%"}
{"SMILES": "Cc1nc2c(=O)n(C)c(=O)nc-2n(C)n1", "target": "Protein disulfide-isomerase (P4HB, Homo sapiens, UniProt P07237)", "test": "thermal stability, DSF", "conditions": "1 µM", "quantity": "ΔTm", "result": "-1.43 °C"}
{"SMILES": "CCOC(=O)C(CC)(CCCSCCOCCOCCNc1ccc([N+](=O)[O-])c2nonc12)NC(=O)c1ccc(C2CC2)c(Cc2ccc(F)cc2)n1 (racemic)", "target": "Cnr2", "test": "cAMP, agonist", "quantity": "Emax", "result": "123%"}
{"SMILES": "Cn1cc(-c2cc(F)cc(N3CCn4c(cc5c4CCCC5)C3=O)c2CO)cc(Nc2ccc(N3CCN(C4COC4)CC3)cn2)c1=O", "target": "PDGFRA", "test": "enzyme activity, inhibitor", "conditions": "0.1 µM", "quantity": "inhibition", "result": "23%"}
{"SMILES": "Cc1nn(C)cc1-c1nc2c(N3CCN(Cc4ccc(Cl)cc4)CC3)c(Cl)cnc2[nH]1", "target": "Cyclin-dependent kinase 13 (CDK13, Homo sapiens, UniProt Q14004)", "test": "binding, competition with immobilised ligand", "conditions": "1 µM", "quantity": "remaining binding", "result": "77%"}
{"SMILES": "CCOC(=O)C(CC)(CCCSCCOCCOCCOCCNC(=O)OC(C)(C)C)NC(=O)c1ccc(C2CC2)c(Cc2ccc(F)cc2)n1 (centres unmarked)", "target": "Cnr2", "test": "cAMP, agonist", "quantity": "Emax", "result": "87%"}
{"SMILES": "CCC[C@@H](C)COc1ccc([C@@H](CO)C(=O)N[C@H](C)c2ccccc2)cc1", "target": "G protein-coupled receptor 88", "test": "cAMP, agonist, TR-FRET", "test system": "CHO", "quantity": "Emax", "result": "105%"}
{"SMILES": "COc1ncccc1-c1cnn2ccc(N3CCN(C(=O)OC(C)C)CC3)nc12", "target": "PDGFRA", "test": "binding, competition with immobilised ligand", "conditions": "1 µM", "quantity": "remaining binding", "result": "100%"}
{"SMILES": "CC[C@H](C)COc1ccc([C@@H](CO)C(=O)N[C@H](C)c2ccccc2)cc1", "target": "G protein-coupled receptor 88", "test": "cAMP, agonist, TR-FRET", "quantity": "Emax", "result": "88%"}
{"SMILES": "CC[C@H](NC(=O)OCc1ccccc1)C(=O)N[C@H](C(=O)N[C@@H](CC(C)C)C(=O)N(C)N(C#N)CCC(N)=O)C(C)(C)C", "target": "Procathepsin L (CTSL, Homo sapiens, UniProt P07711)", "test": "enzyme activity, inhibitor", "quantity": "kon", "result": "17300 M⁻¹ s⁻¹"}
